Screens as filed in PubChem.
The list is not random: actives were taken first. Their share in the collection is about 2.3%.
MT1-MMP act inh: blocks activation of human MT1-MMP; actives 0.061% (n = 360,000); HT1080 RFP-PRO-GFP cells, GFP/RFP ratio fluorescence, overnight; percent of plate control window, DMSO zero; GFP/RFP ratio change, % at 20 µM; AID 651647;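 active = GFP/RFP ratio change of at least 30% with cell ATP level not reduced by more than half and red fluorescence within 50% of control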
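Compound: 20 µM single dose, 1% DMSO / System: HT1080 RFP-PRO-GFP cells / Controls: DMSO and RFP-L50D-GFP cell wells / Read-out basis: GFP/RFP fluorescence ratio / Schedule: overnight compound exposure at 37 °C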
Rpn11 inh: Rpn11 (human) deubiquitinase inhibition; actives 0.59% (n = 360,000); human 26S proteasome, Ub4-pepOG fluorescence polarization; 20S core pre-blocked with epoxomicin; inhibition, % at 20 µM; O00487; AID 588493;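 active = inhibition at 20 µM, scaled to each plate's controls, above about 33%, limit read from the data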
DNMT1 block: DNMT1 (human) enzyme inhibition | DNMT1 molecular beacon, Hinp1I cleavage, fluorescence | inhibition (reported as % activation of signal), % at 10 µM | actives 0.83% (n = 360,000) | AID 588458; in the data active = inhibition above about 50%
SUMO1-SIM PPI: SUMO1-SIM interaction modulation; P63165; actives 0.33% (n = 360,000); inhibition, % at 20 µM; AID 602429; SUMO1 binding to a labelled peptide, TR-FRET, 1 h; in the data active = inhibition above about 37%
Target sequence (P63165 whole entry, looked up): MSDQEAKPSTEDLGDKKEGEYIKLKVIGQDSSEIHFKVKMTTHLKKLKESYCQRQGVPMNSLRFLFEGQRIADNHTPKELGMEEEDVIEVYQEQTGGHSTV
CSN deneddyl inh: CSN deneddylation inhibition. inhibition, % at 12.5 µM. Purified CSN, SCF-Nedd8-OG deneddylation, fluorescence polarization. AID 651999. Q92905. actives 0.38% (n = 360,000);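 active = pattern-corrected inhibition above about 35%, with an unprinted fluorescence ratio check between 0.5 and 1.5, limit read from the data, passing the limit was not always enough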;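 note: 0% = enzyme with substrate and 100% = substrate without enzyme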
Target sequence (Q92905 whole entry, looked up, one chain of several): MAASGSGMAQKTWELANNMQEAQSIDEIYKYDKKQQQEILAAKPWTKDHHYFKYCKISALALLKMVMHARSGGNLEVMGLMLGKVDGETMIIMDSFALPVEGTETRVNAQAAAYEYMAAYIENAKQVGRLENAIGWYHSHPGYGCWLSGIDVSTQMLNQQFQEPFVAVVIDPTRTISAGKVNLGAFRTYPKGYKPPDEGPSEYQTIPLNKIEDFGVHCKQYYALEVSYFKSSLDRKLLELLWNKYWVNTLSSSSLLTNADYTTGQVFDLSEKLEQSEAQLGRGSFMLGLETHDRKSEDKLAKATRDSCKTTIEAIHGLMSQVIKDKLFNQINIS
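Assay system: Purified human Csn5 enzyme expressed in HEK293T cells | Amount: Enzyme 0.24 nM | Measured by: Fluorescence polarization readout | Medium: Tris/NaCl/DTT buffer, pH 7.5 | Compound dosing: One concentration, 12.5 µM, 0.25% DMSO | Times: 90 min incubation of compound, enzyme and substrate at room temperature | Control set: no-enzyme wells high, enzyme-with-substrate wells low | Read-out: % inhibition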
SKN-1 inh: blocks SKN-1 activity in C. elegans | actives 0.49% (n = 360,000) | C. elegans VP596 Pgst-4::GFP/RFP ratio, acrylamide-induced, 24 h | inhibition, % at 21.8 µM;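 active = interference check ratio from 0.5 to 1.5 plus GFP to RFP signal ratio inhibition reaching or exceeding a fixed threshold, cut at about 30% in these data, passing the limit was not always enough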
* = called active by the depositor; x = not tested or not shown.

SMILES	MT1-MMP act inh	Rpn11 inh	DNMT1 block	SUMO1-SIM PPI	CSN deneddyl inh	SKN-1 inh
O=c1[nH]c2ccc(N=Cc3c(O)ccc4cc(Br)ccc34)cc2[nH]1	-3	23	29	-29	42*	29
COc1c(O)cc2c(c1O)[C@@H]1O[C@H](CO)[C@@H](O)[C@H](O)[C@H]1OC2=O	1	0	4	-5	2	-1
C#CCOc1nc(Nc2cccc([N+](=O)[O-])c2)nc(OCC#C)n1	0	-5	0	46*	1	7
Cc1cccc(N=C2C(=O)Nc3c(Cl)cccc32)c1	-4	0	11	-4	-2	6
Cc1cccc(-c2cnc(C(O)c3ccc(F)c(C)c3)[nH]2)c1 (stereo unspecified)	8	-8	-1	-2	2	3
O=C1c2ccccc2OC2(C=Cc3ccccc3O2)N1Cc1ccccc1 (stereo unspecified)	-6	-1	-5	-7	-6	40*
O=C(N/N=C/c1ccc([N+](=O)[O-])o1)c1cc2ccccc2o1	-11	0	13	-38	16	2
O=C(O)c1ccccc1N/N=C/c1c(Sc2nnnn2-c2ccccc2)nc2ccccn2c1=O	-15	x	36	-19	97*	16
CCCCn1nnnc1C(c1ccccc1)N1CCN(c2ccc(C(F)(F)F)cc2[N+](=O)[O-])CC1 (stereo unspecified)	-7	x	x	-2	-4	9
CSc1ccc(/C=N/Nc2cccc(C(=O)O)c2)cc1	-2	29	105*	70*	23	1
CCOC(=O)CC1C(=O)NCCN1c1nc2ccc(C)cn2c(=O)c1/C=C1\SC(=S)N(CC(C)C)C1=O (stereo unspecified)	-35	x	20	-10	91	42*
CC[C@]12c3[nH]c4cc(-c5ccco5)ccc4c3CCN1C(=O)[C@@H](CC(=O)NCCC1=CCCCC1)C[C@@H]2C(=O)N1CCN(C(=O)c2ccco2)CC1	4	31	-9	5	26	22
CCNC(=O)C1(C)CCCN(Cc2ccc(-n3ccnc3)cc2)C1 (stereo unspecified)	1	0	1	1	0	8
Cc1cccc(CN2CCC(n3nccc3NC(=O)CCCc3ccccc3)CC2)c1	2	1	-4	-2	4	-2
COCCCn1c(=O)/c(=C\c2ccccc2OC(F)F)s/c1=C(/C#N)C(=O)NC(C)C	-96	x	7	-4	36*	8
CSc1ccc(C2NC(=O)c3c(sc4c3CCN(C)C4)N2)cc1 (stereo unspecified)	-39	x	-15	-18	46*	18
N#Cc1ccccc1OCC(O)CS(=O)(=O)c1ccccc1 (stereo unspecified)	1	-5	2	5	4	53*
COc1cc(/C=C2/SC(=S)N(Cc3ccccc3)C2=O)cc(Cl)c1O	9	x	-13	-25	94	36*
CCOC(=O)c1c(-c2ccc(C)cc2)csc1NC(=O)/C(C#N)=C/c1ccc(O)c(OC)c1	-114	x	8	11	42*	3
O=C(NCC(F)(F)F)c1cc2c(c(-c3cccc(-c4ccccc4F)c3)n1)[C@H](CCO)N(C(=O)CC1CC1)C2	-8	x	x	4	0	21
Cn1nnnc1SCC1=C(C(=O)O)N2C(=O)[C@@H](NC(=O)[C@H](O)c3ccccc3)[C@H]2SC1	-2	25	88*	35	20	5
CC(C)n1ncc2c(C(=O)Nc3ccc(S(C)(=O)=O)cc3)cc(C3CC3)nc21	2	1	-5	-7	0	-1
Cc1ccccc1-c1nnc(-c2ccc(Cl)cc2)o1	0	6	2	-1	4	24
Brc1ccc2nc(C3CCCCC3)c(Cc3ccsc3)n2c1	-8	-32	6	-1	-6	-3
CC1=NN(c2ccccc2)C(=O)/C1=C/C=C/c1ccccc1	-21	13	14	31	10	-7
SMILES	MT1-MMP act inh	Rpn11 inh	DNMT1 block	SUMO1-SIM PPI	CSN deneddyl inh	SKN-1 inh
NN1C(=O)/C(=C\c2ccco2)SC1=S	0	10	52*	-10	38	5
CN(Cc1ccc(Cl)cc1)C(=O)c1[nH]c(C(F)(F)F)nc1-c1ccccc1	2	0	-1	10	1	7
COc1ccc(/C=N/Nc2cc(C)nc3ccc(OC)cc23)c(OC)c1	-16	21	51*	87*	18	-15
CCCCOC(=O)c1ccc(NC(=O)/C=C/c2cccs2)cc1	-5	12	-11	-6	1	37*
CC(C)[C@@H](C(=O)N[C@@H](CCc1ccc(O)cc1)C(=O)O)N(C)C(=O)[C@H](CO)NC(=O)[C@@H](O)[C@H](N)CCCCCCCCl	0	-6	-6	3	-4	4
CCOc1ccc(-c2nnc(-c3cccs3)o2)cc1	0	0	0	-1	-5	70*
Cc1cc(C(=O)CN2C(=O)NC3(CCCc4ccccc43)C2=O)c(C)n1Cc1ccccc1 (stereo unspecified)	0	x	-7	0	-1	36*
CCCCC(=O)/C=C/n1c(=S)oc2ccccc21	-3	-11	37	6	7	39*
C(/C=C/c1ccco1)=N/N1CCN(c2ccccc2)CC1	1	1	-2	-8	-2	59*
CNc1cncc(-c2cccc(C(=O)NCCN(C)C)c2)n1	1	-6	-1	-7	-1	3
COc1ccc(S(=O)(=O)N(C)C[C@@H]2Oc3cc(Br)ccc3S(=O)(=O)N([C@H](C)CO)C[C@@H]2C)cc1	0	2	-1	-3	-7	-13
C(/C=C/c1ccccn1)=C\c1ccccc1	-1	-4	3	-29	-4	64*
CC1=C(C(=O)N2CCCCCC2)CC(CC(=O)NC2CCCCC2)C(=O)N1CCC1=CCCCC1 (stereo unspecified)	5	x	x	6	-3	-13
COc1ccc([N+](=O)[O-])cc1CN1CCN(c2ncc(Cc3ccccc3)cn2)CC1	10	x	x	-9	4	-4
CN1CCN(c2ncnc3c2ncn3[C@H]2CN(Cc3ccc(Cl)cc3)C[C@@H](CO)O2)CC1	1	-2	0	-1	-8	6
O=C(O)c1ccc(/C=N/NC(=O)C(O)(c2ccccc2)c2ccccc2)cc1	2	-1	2	-5	3	-1
CCC(=O)N1CCN(c2nc3ccc(Br)cc3s2)CC1	0	-5	-3	-4	4	43*
CNc1nc(Nc2ccc(C)cc2C)c2sccc2n1	2	-4	4	0	1	1
C#CCOCCOCCOCCNc1nc(N2CCN(C(=O)CCCCCCCCCCNC(=O)[C@H](CCCCN)n3cc(C[C@@H](C)CC)nn3)CC2)nc(N2CCN(C(=O)CCCCCCCCCCNC(=O)[C@H](CCCN=C(N)N)n3cc(C[C@@H](C)CC)nn3)CC2)n1	5	128*	-227	72*	137*	17
